Test results published in ChEMBL document CHEMBL1134785, “Synthesis and biological evaluation of prostaglandin-F alkylphosphinic acid derivatives as bone anabolic agents for the treatment of osteoporosis” (J Med Chem, 2001).
Each block holds one compound with its values, some of them ahead of it.

What was measured:
[1] = biological target: T1, Prostaglandin F2-alpha receptor (Homo sapiens, UniProt P43088); experiment: In vitro binding at FP human prostaglandin receptor using [3H]PGF-2 alpha as radioligand
How it was run: (§1)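 COS-7 cells transiently transfected with hFP plasmid and harvested 48 h later. Membranes from nitrogen cavitation and 100000g spin, taken up at 1 mg protein/mL in TME buffer pH 6.0. Each well held 100 μg membrane, 5 nM [3H]PGF2α and competitor, n=3, 1 h at 23 °C. Bound label collected by GF/B filtration, washed in TME, scintillation counted.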

[2] = Dissociation constant was determined; assay type: physicochemical
[3] = biological target: T2, Prostaglandin D2 receptor (Homo sapiens, UniProt Q13258); experiment: In vitro binding at DP human prostaglandin receptor using [3H]- PGD-2 as radioligand
T2 sequence (Q13258 whole entry): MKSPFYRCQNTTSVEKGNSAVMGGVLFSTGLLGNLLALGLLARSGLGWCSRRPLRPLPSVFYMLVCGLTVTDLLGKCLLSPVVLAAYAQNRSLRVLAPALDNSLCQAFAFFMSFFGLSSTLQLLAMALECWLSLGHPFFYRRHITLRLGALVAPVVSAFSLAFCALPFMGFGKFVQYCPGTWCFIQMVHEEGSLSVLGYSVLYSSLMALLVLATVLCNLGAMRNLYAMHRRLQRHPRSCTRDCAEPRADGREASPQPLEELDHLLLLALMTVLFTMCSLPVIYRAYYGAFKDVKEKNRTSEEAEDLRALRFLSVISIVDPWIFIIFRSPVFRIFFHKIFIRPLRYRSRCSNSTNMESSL
How it was run: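 hDP stably expressed in HEK-293 cells, collected 4-5 days after seeding. Membranes made by lysis and 100000g spin, then taken up at 1 mg protein/mL in TME buffer at pH 7.4. Competition binding used 5 nM [3H]PGD2, read by filtration and scintillation counting.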

Thromboxane A2 receptor [4] = biological target: T3, Thromboxane A2 receptor (Homo sapiens, UniProt P21731); experiment: In vitro binding at TP human prostaglandin receptor using [3H]SQ-29,548 as radioligand
T3 sequence (P21731 whole entry): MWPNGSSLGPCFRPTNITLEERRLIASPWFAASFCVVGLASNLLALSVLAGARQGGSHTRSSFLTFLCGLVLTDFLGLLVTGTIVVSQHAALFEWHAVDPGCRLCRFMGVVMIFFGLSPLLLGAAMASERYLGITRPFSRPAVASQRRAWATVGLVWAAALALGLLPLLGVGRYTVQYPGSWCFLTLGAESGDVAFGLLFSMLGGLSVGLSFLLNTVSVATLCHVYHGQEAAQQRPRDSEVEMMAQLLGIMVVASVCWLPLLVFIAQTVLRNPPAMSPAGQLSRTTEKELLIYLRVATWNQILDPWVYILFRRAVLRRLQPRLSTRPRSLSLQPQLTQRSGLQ
How it was run: (§2)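 Receptors stably expressed in CHO cells, collected 4-5 days after seeding. Membranes made by lysis (Tris, EDTA, protease inhibitors) and 100000g pellet, then resuspended at 1 mg protein/mL in TME. Radioligands at 5 nM: [3H]PGE2 for EP2/EP3/EP4, [3H]Iloprost for IP, [3H]SQ-29548 for TP. Competition binding with filtration and counting.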

[5] = biological target: Prostaglandin E2 receptor EP4 subtype (Homo sapiens, UniProt P35408); experiment: In vitro binding at EP4 human prostaglandin receptor using [3H]PGE-2 as radioligand; how it was run: as §2
[6] = biological target: Prostaglandin E2 receptor EP2 subtype (Homo sapiens, UniProt P43116); experiment: In vitro binding at EP2 human prostaglandin receptor using [3H]PGE-2 as radioligand; how it was run: as §2
Prostacyclin receptor = Prostacyclin receptor (Homo sapiens, UniProt P43119); experiment: In vitro binding at prostanoid IP receptor using [3H]iloprost as radioligand; how it was run: as §2
[7] = biological target: T4, Prostaglandin E2 receptor EP1 subtype (Homo sapiens, UniProt P34995); experiment: In vitro binding at EP1 human prostaglandin receptor using [3H]PGE-2 as radioligand
T4 sequence (P34995 whole entry): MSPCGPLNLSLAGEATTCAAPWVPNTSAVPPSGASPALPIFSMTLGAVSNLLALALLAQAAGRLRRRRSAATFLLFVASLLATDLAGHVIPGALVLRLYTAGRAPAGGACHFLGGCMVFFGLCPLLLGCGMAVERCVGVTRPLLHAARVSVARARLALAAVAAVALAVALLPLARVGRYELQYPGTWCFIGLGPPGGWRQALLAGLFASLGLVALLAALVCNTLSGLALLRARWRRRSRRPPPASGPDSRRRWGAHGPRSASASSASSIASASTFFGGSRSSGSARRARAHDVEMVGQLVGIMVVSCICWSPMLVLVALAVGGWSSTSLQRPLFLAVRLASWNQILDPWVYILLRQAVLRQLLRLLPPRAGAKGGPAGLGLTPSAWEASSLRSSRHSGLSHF
How it was run: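 hEP1 transiently expressed in COS-7 cells by the hFP transfection and membrane protocol, with membranes in TME buffer pH 6.0. Competition binding used 5 nM [3H]PGE2, 1 h at 23 °C, filtration and scintillation counting.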

[8] = biological target: T5, Prostaglandin E2 receptor EP3 subtype (Homo sapiens, UniProt P43115); experiment: In vitro binding at EP3 human prostaglandin receptor using [3H]PGE-2 as radioligand; how it was run: as §2
T5 sequence (P43115 whole entry): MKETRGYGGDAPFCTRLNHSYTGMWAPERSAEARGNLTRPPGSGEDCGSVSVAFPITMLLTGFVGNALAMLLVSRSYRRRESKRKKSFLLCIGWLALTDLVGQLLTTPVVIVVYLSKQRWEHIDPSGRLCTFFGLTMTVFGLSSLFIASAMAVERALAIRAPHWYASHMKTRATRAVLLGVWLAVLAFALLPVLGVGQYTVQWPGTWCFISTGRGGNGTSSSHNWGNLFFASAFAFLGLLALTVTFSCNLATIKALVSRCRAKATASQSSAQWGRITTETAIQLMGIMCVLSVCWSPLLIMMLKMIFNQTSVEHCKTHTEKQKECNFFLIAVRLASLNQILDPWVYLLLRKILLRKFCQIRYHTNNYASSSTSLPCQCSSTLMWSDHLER

[9] = biological target: T5, Prostaglandin E2 receptor EP3 subtype; experiment: Functional activity in RAT-1 cells, transiently transfected with human prostaglandin EP3 receptor; assay type: cell-based
How it was run: (§3)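 RAT-1 cells transiently transfected with the human receptor, carrying a stably transfected, constitutively expressed β-galactosidase reporter gene. EC50 read after timed hydrolysis of a galactosidase pseudosubstrate.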

Thromboxane A2 receptor [10] = biological target: T3, Thromboxane A2 receptor; experiment: Functional activity in RAT-1 cells, transiently transfected with human prostaglandin TP receptor; assay type: cell-based; how it was run: as §3
[11] = biological target: T4, Prostaglandin E2 receptor EP1 subtype; experiment: Functional activity in RAT-1 cells, transiently transfected with human prostaglandin EP1 receptor; assay type: cell-based; how it was run: as §3
[12] = biological target: T1, Prostaglandin F2-alpha receptor; experiment: In vitro binding at FP human prostaglandin receptor using [3H]- PGF-2 alpha as radioligand; how it was run: as §1
Rattus norvegicus [13] = experiment: Mineral apposition measured Histomorphometrically after a dose of 3 ug/kg in proximal tibial metaphysis
Rattus norvegicus [14] = experiment: Mineralizing apposition measured Histomorphometrically after a dose of 250 ug/kg in Tibial Diaphysis; assay type: functional
Rattus norvegicus [15] = experiment: Tissue area measured Histomorphometrically after a dose of 250 ug/kg in Tibial Diaphysis; assay type: functional
Rattus norvegicus [16] = experiment: Periosteal mineralizing surface measured Histomorphometrically after a does of 250 ug/kg in Tibial Diaphysis; assay type: functional
Rattus norvegicus [17] = experiment: Marrow area measured Histomorphometrically after a dose of 250 ug/kg in Tibial Diaphysis; assay type: functional
Rattus norvegicus [18] = experiment: Connectivity density measured using micro Computed Tomography(CT) after a dose of 250 ug/kg in Vertebral Bone; assay type: functional
Rattus norvegicus [19] = experiment: Trabecular thickness measured Histomorphometrically after a dose of 250 ug/kg in proximal tibial metaphysis; assay type: functional, Trabecula
Rattus norvegicus [20] = experiment: Derived trabecular no measured using micro Computed Tomography(CT) after a dose of 6000 ug/kg in Vertebral Bone; assay type: functional, Trabecula
How it was run: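 Micro-CT of the fifth lumbar vertebra, measuring cancellous bone volume and architecture. Rats were 6 months old, OVX 60 days before treatment, then dosed daily for 60 days. Test-agent doses were 10–3000 µg/kg, given as a once-daily subcutaneous injection; 6 mg/kg/day was given to the positive-control group. Groups were compared with vehicle by ANOVA plus LSD test.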

Rattus norvegicus [21] = experiment: Mineral surface/bone surface measured Histomorphometrically after a dose of 250 ug/kg in proximal tibial metaphysis; assay type: functional
Rattus norvegicus [22] = experiment: Trabecular no measured Histomorphometrically after a dose of 250 ug/kg in proximal tibial metaphysis; assay type: functional, Trabecula
Rattus norvegicus [23] = experiment: Mineral apposition measured Histomorphometrically after a dose of 250 ug/kg in proximal tibial metaphysis; assay type: functional
Rattus norvegicus [24] = experiment: Bone Formation rate/bone measured Histomorphometrically after a dose of 250 ug/kg in proximal tibial metaphysis; assay type: functional
Rattus norvegicus [25] = experiment: Derived trabecular thickness measured using micro Computed Tomography(CT) after a dose of 250 ug/kg in Vertebral Bone; assay type: functional, Trabecula
Rattus norvegicus [26] = experiment: Directly measured thickness measured using micro Computed Tomography(CT) after a dose of 250 ug/kg in Vertebral Bone; assay type: functional
Rattus norvegicus [27] = experiment: Bone Volume /Tissue Volume (%)measured using micro Computed Tomography(CT) after a dose of 250 ug/kg in Vertebral Bone; assay type: functional
Rattus norvegicus [28] = experiment: Bone Volume /Tissue Volume (%)measured Histomorphometrically after a dose of 250 ug/kg in proximal tibial metaphysis; assay type: functional
Rattus norvegicus [29] = experiment: Endosteal eroded surface measured Histomorphometrically after a dose of 250 ug/kg in Tibial Diaphysis; assay type: functional
Rattus norvegicus [30] = experiment: Bone Formation rate/tissue vol measured Histomorphometrically after a does of 250 ug/kg in proximal tibial metaphysis; assay type: functional
Rattus norvegicus [31] = experiment: Endosteal mineralizing surface measured Histomorphometrically after a does of 250 ug/kg in Tibial Diaphysis; assay type: functional

T1 sequence (P43088 whole entry): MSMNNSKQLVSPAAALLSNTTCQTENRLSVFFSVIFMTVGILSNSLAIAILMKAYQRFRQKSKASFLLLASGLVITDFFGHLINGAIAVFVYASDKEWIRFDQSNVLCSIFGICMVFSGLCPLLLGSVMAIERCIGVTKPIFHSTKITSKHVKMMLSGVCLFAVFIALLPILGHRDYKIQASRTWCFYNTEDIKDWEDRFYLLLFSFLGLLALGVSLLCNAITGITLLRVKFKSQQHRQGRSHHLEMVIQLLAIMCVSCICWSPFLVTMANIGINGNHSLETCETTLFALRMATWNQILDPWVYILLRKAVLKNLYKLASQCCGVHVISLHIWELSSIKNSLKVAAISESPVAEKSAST
Chain of Prostaglandin E2 receptor EP2 subtype (P43116 whole entry): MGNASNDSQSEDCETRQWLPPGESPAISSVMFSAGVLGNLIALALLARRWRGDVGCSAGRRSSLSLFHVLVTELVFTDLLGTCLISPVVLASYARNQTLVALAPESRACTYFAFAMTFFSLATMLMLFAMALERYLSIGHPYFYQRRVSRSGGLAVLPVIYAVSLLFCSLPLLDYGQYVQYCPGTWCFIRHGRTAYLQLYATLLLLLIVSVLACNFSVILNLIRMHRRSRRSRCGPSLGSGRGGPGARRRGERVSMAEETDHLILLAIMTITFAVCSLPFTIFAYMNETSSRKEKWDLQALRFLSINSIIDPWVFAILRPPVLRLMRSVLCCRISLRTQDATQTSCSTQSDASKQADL
Chain of Prostacyclin receptor (P43119 whole entry): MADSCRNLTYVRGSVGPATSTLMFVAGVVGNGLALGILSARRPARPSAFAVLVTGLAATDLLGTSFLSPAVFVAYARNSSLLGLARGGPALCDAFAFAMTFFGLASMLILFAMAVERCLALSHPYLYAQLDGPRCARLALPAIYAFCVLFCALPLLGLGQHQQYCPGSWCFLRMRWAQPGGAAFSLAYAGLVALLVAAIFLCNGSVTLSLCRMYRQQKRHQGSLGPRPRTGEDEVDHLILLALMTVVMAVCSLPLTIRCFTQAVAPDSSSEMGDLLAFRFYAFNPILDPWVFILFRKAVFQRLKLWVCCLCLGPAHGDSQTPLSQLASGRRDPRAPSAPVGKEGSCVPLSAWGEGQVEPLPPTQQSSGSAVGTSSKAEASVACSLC
Chain of Prostaglandin E2 receptor EP4 subtype (P35408 whole entry): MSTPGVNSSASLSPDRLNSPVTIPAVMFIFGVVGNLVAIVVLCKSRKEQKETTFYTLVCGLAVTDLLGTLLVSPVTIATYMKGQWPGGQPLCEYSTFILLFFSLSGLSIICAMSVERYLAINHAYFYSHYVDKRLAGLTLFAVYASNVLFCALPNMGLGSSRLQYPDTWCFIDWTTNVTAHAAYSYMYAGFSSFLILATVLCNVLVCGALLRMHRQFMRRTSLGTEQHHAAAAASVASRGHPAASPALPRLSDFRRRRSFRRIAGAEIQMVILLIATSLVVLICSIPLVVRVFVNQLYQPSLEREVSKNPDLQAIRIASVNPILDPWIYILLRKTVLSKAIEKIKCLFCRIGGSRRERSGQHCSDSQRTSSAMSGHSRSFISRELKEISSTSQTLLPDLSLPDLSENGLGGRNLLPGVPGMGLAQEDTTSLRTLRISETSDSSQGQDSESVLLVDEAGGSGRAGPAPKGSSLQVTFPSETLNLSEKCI

Compound: CCCCC[C@H](O)/C=C/[C@@H]1[C@@H](C/C=C\CCC[PH](=O)O)[C@@H](O)C[C@H]1O
IC50 [3]: > 10000 nM
IC50 [1]: 114 nM
IC50 (Thromboxane A2 receptor [4]): > 10000 nM
IC50 [5]: > 10000 nM
IC50 [6]: > 10000 nM
pKa [2]: 3.39
IC50 (Prostacyclin receptor): > 10000 nM
IC50 [7]: > 10000 nM
IC50 [8]: > 10000 nM

Compound: O=C(O)CCC/C=C\C[C@@H]1[C@@H](/C=C/[C@@H](O)COc2ccccc2)[C@H](O)C[C@@H]1O
EC50 [9]: 186 nM
IC50 [1]: 2 nM
EC50 (Thromboxane A2 receptor [10]): 510 nM
EC50 [11]: 38 nM
pKa [2]: 4.77

Compound: NCCCC(O)(P(=O)(O)O)P(=O)(O)O [ALENDRONIC ACID]
Mineral apposition rate (Rattus norvegicus [13]): 0.63 µm/day

Compound: O=C(O)CCC/C=C\CC1C(O)CC(O)C1/C=C/C(O)COc1cccc(Cl)c1 (centres undefined) [CLOPROSTENOL]
Mineralizing apposition rate (Rattus norvegicus [14]): 1.6 µm/day
Tissue area (Rattus norvegicus [15]): 4.78 mm
Periosteal mineralizing surface (Rattus norvegicus [16]): 9.91%
Marrow area (Rattus norvegicus [17]): 0.7 mm
Connectivity density (Rattus norvegicus [18]): 61.13 mm**-3
Trabecular thickness (Rattus norvegicus [19]): 53.9
Derived trabecular number (Rattus norvegicus [20]): 4.6 mM⁻¹
Activity (Rattus norvegicus [21]): 22.99%
Trabecular no. (Rattus norvegicus [22]): 1.77
Mineral apposition rate (Rattus norvegicus [23]): 1.09 µm/day
Activity (Rattus norvegicus [24]): 286.86%
Derived trabecular thickness (Rattus norvegicus [25]): 85.8 µm
Directly measured thickness (Rattus norvegicus [26]): 138 µm
Activity (Rattus norvegicus [27]): 42.04%
Activity (Rattus norvegicus [28]): 9.5%
Endosteal eroded surface (Rattus norvegicus [29]): 2.22%
Activity (Rattus norvegicus [30]): 26.44%
Endosteal mineralizing surface (Rattus norvegicus [31]): 55.18%

Compound: CCCCC[C@H](O)/C=C/[C@@H]1[C@@H](C/C=C\CCCC(=O)O)[C@@H](O)C[C@H]1O [DINOPROST]
IC50 (Thromboxane A2 receptor [4]): > 10000 nM
IC50 [6]: > 10000 nM
pKa [2]: 4.77
IC50 (Prostacyclin receptor): > 10000 nM
IC50 [7]: 220 nM
IC50 [8]: 110 nM

Continued, values first:

IC50 [1]: 6700 nM
pKa [2]: 3.36
Compound: CCCCC[C@H](O)/C=C/[C@@H]1[C@@H](C/C=C\CCCP(=O)(O)CCCC)[C@@H](O)C[C@H]1O

IC50 [1]: 4100 nM
pKa [2]: 3.24
Compound: CCCCC[C@H](O)/C=C/[C@@H]1[C@@H](C/C=C\CCCP(=O)(O)CC)[C@@H](O)C[C@H]1O

IC50 [12]: > 10000 nM
pKa [2]: 2.36
Compound: CCCCC[C@H](O)/C=C/[C@@H]1[C@@H](C/C=C\CCCP(=O)(O)OCC)[C@@H](O)C[C@H]1O

IC50 [12]: 1000 nM
pKa [2]: 2.38
Compound: CCCCC[C@H](O)/C=C/[C@@H]1[C@@H](C/C=C\CCCP(=O)(O)O)[C@@H](O)C[C@H]1O

IC50 [1]: 311 nM
pKa [2]: 3.1
Compound: CCCCC[C@H](O)/C=C/[C@@H]1[C@@H](C/C=C\CCCP(C)(=O)O)[C@@H](O)C[C@H]1O
